Assays:
P3 (FN1853-1877) (human) = experiment: radioligand binding
[1] = biological target: anastellin (FN630-704) with a Cys-tag at the C-terminus (human); experiment: radioligand binding
[2] = biological target: FN668-704, second half of anastellin, with cysteine at the C-terminus (human); experiment: radioligand binding
P4 (FN2043-2076) (human) = experiment: radioligand binding
FN-null fibroblasts = experiment: FN-null cell survival on CBD/14 with peptide in solution; format: cell-based, mouse; conditions: serum-free DMEM, 1nM PDGF-BB, 3d, viable cells counted
Procedure, shortened: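 Mouse FN-null fibroblasts were maintained in DMEM with 10% FBS. 96-well plates were precoated with 0.125μM GST-tagged CBD/14, blocked with 2% BSA for 2h and washed. Cells were seeded at 4,000/well for 4h at 37°C in serum-free DMEM, and BSA medium with soluble test compound ±1nM PDGF-BB was added. After 3d at 37°C, viable spread cells were counted in five 10x fields in three replicate wells (mean ± SD, n=15).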

cell growth = conditions: RWRPK by itself; ref Hocking et al., 2008; cited from earlier work
[3] = biological target: Recombinant PDGF-BB (platelet-derived growth factor-BB) (UniProt P01127); experiment: SPR
Recombinant PDGF-BB (platelet-derived growth factor-BB), sequence (P01127 82-190): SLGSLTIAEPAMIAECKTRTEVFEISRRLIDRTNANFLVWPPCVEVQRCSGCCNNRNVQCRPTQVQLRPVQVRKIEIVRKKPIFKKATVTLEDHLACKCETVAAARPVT

[4] = biological target: 125I-PDGF-BB (125I-radiolabeled platelet-derived growth factor-BB) (UniProt P01127 82-190, 125I label (site not stated)); experiment: radioligand binding
125I-PDGF-BB (125I-radiolabeled platelet-derived growth factor-BB) (UniProt P01127 82-190, 125I label (site not stated)), sequence (P01127 82-190): as above

125I-PDGF-BB (125I-radiolabeled platelet-derived growth factor-BB) (from UniProt P01127 82-190) (ligand), sequence (P01127 82-190): as above

## 125I-PDGF-BB (125I-radiolabeled platelet-derived growth factor-BB) (from UniProt P01127 82-190) (ligand)
P3 (FN1853-1877) (human)
  Kd: 87 nM
[1]
  Kd: 90 nM
[2]
  Kd: 80 nM
P4 (FN2043-2076) (human)
  Kd: 56 nM

## RWRPK
FN-null fibroblasts
  FN-null cell survival on CBD/14, peptide in solution: does not collaborate with PDGF-BB
Cell growth
  Cell growth: inhibits cell growth

## QWNAPQPSHISKYILRWRPK [Peptide P11]
FN-null fibroblasts
  FN-null cell survival on CBD/14, peptide in solution: promoted PDGF-BB survival signals

## QPSHISKYILRWRPK [Peptide P5]
FN-null fibroblasts
  FN-null cell survival on CBD/14, peptide in solution: promoted PDGF-BB survival signals

## anastellin (FN630-704) with a Cys-tag at the C-terminus (domain or fragment)
[3]
  Kd: 22.9 nM

## QPSHISKYILRWRPKNSVGRWKEAT [P1 (FN634-658)]
[4]
  Kd: 250 nM

## QLISHQQYGHQEVTRFDFTTTSTST [P2 (FN680-704)]
[4]
  Kd: 110 nM

Reference: PMC3961564 (The Journal of investigative dermatology, 2013)
